Test results as given in ChEMBL document CHEMBL1158182, “Antifungal activity of chalcones: a mechanistic study using various yeast strains” (Eur J Med Chem, 2008).

Assays:
Format in all cases: functional
Ogataea angusta [1] = assay: Antifungal activity against Hansenula polymorpha MC1 with met2 cys1 genotype by agar dilution method
Method in brief: (§1)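 H. polymorpha strains were tested by agar dilution on rich YPD agar at 37 °C. Compound stocks in 96% EtOH were mixed into the medium to give […]. Cells were suspended in water, serially diluted to 10^9, 10^7, 10^5 and 10^3 cells/ml, and applied to the agar with a metal replicator. MIC was read from growth.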

Ogataea angusta [2] = assay: Antifungal activity against Hansenula polymorpha CRD2 with leu2 CDR2 genotype by agar dilution method; method in brief: as §1
Ogataea angusta [3] = assay: Antifungal activity against Hansenula polymorpha R3 with rgh3 genotype by agar dilution method; method in brief: as §1
Ogataea angusta [4] = assay: Antifungal activity against Hansenula polymorpha D22 with arg1/arg1 ade1/ADE1 leu2/leu2 URA3/ura3 CYS1/cys1 genotype by agar dilution method; method in brief: as §1
Ogataea angusta [5] = assay: Antifungal activity against Hansenula polymorpha WT2 with ade1 met6 genotype by agar dilution method; method in brief: as §1
Saccharomyces cerevisiae [6] = assay: Antifungal activity against haploid Saccharomyces cerevisiae YSH1170 by agar dilution method
Method in brief: (§2)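 S. cerevisiae and K. lactis strains were tested by agar dilution on rich YPD agar at 30 °C. Compound stocks in 96% EtOH were added to the medium to give […]. Cells were suspended in water, serially diluted to 10^9–10^3 cells/ml, and plated with a metal replicator. MIC was read from growth.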

Kluyveromyces lactis [7] = assay: Antifungal activity against Kluyveromyces lactis 2-19B with MATalpha ura lys arg genotype by agar dilution method; method in brief: as §2
Kluyveromyces lactis [8] = assay: Antifungal activity against Kluyveromyces lactis 2-18B with MATalpha metA1 ura3 leu2 genotype by agar dilution method; method in brief: as §2
Saccharomyces cerevisiae [9] = assay: Antifungal activity against haploid Saccharomyces cerevisiae 10560-6B by agar dilution method; method in brief: as §2
Saccharomyces cerevisiae [10] = assay: Antifungal activity against diploid Saccharomyces cerevisiae 29a by agar dilution method; method in brief: as §2
Ogataea angusta [11] = assay: Antifungal activity against Hansenula polymorpha CD3 with ade1 leu2 cds3 genotype by agar dilution method; method in brief: as §1
Saccharomyces cerevisiae [12] = assay: Antifungal activity against haploid Saccharomyces cerevisiae 2180 by agar dilution method; method in brief: as §2
Ogataea angusta [13] = assay: Antifungal activity against Hansenula polymorpha M4 with met4 genotype by agar dilution method; method in brief: as §1
Ogataea angusta [14] = assay: Antifungal activity against Hansenula polymorpha AS1 with arg1 gsh2delta genotype by agar dilution method; method in brief: as §1
Kluyveromyces lactis [15] = assay: Antifungal activity against Kluyveromyces lactis 1-6A with MATalpha uraA lys arg genotype by agar dilution method; method in brief: as §2
Saccharomyces cerevisiae [16] = assay: Antifungal activity against haploid Saccharomyces cerevisiae YSH1171 by agar dilution method; method in brief: as §2
Ogataea angusta [17] = assay: Antifungal activity against Hansenula polymorpha AU05 with ade3 ura3 genotype by agar dilution method; method in brief: as §1
Ogataea angusta [18] = assay: Antifungal activity against Hansenula polymorpha CD1 with ade1 leu2 cds1 genotype by agar dilution method; method in brief: as §1
Saccharomyces cerevisiae [19] = assay: Antifungal activity against haploid Saccharomyces cerevisiae FY4 by agar dilution method; method in brief: as §2
Ogataea angusta [20] = assay: Antifungal activity against Hansenula polymorpha 2a with arg1 leu2 ura3 cys1 genotype by agar dilution method; method in brief: as §1
Ogataea angusta [21] = assay: Antifungal activity against Hansenula polymorpha M2 with met2 genotype by agar dilution method; method in brief: as §1
Saccharomyces cerevisiae [22] = assay: Antifungal activity against diploid Saccharomyces cerevisiae 1a by agar dilution method; method in brief: as §2
Ogataea angusta [23] = assay: Antifungal activity against Hansenula polymorpha 2b with arg1 ade1 leu2 genotype by agar dilution method; method in brief: as §1
Ogataea angusta [24] = assay: Antifungal activity against Hansenula polymorpha WT1 with ade1 ura3 genotype by agar dilution method; method in brief: as §1
Saccharomyces cerevisiae [25] = assay: Antifungal activity against haploid Saccharomyces cerevisiae 1169 by agar dilution method; method in brief: as §2
Saccharomyces cerevisiae [26] = assay: Antifungal activity against haploid Saccharomyces cerevisiae 1S by agar dilution method; method in brief: as §2
Ogataea angusta [27] = assay: Antifungal activity against Hansenula polymorpha CD2 with ade1 leu2 cds2 genotype by agar dilution method; method in brief: as §1
Saccharomyces cerevisiae [28] = assay: Antifungal activity against haploid Saccharomyces cerevisiae Sigma 1278b by agar dilution method; method in brief: as §2

Measured: MIC

Cc1ccc(/C=C/C(=O)c2ccc(Cl)cc2)cc1
> 40 µg/mL: all assays above

COc1ccc(/C=C/C(=O)c2ccc(Cl)cc2)cc1
> 40 µg/mL: all assays above

O=C(/C=C/c1ccc(O)cc1)c1ccccc1 [4-HYDROXYCHALCONE]
> 40 µg/mL: all assays above
